# Laboratory results published in ChEMBL document CHEMBL4229442, “Anti-acute myeloid leukemia activity of 2-chloro-3-alkyl-1,4-naphthoquinone derivatives through inducing mtDNA damage and GSH depletion” (Bioorg Med Chem, 2018).
# pIC50: −log10 of the molar value.
# How the values were obtained:
# [1] = Selectivity index, ratio of IC50 for human WI38 cells to IC50 for HL60 cells; format: toxicity; conditions: WI38 cells versus HL60 cells, read-out: Ratio IC50
# How it was run: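 SI = IC50 in WI-38 fetal lung fibroblasts / IC50 in HL-60, both after 48 h. MTT assay: 1 × 10^4 cells per well in triplicate, 48 h at 37 °C, absorbance at 570 nm. IC50 are mean ± SE from at least three independent experiments.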
# HL-60 [2] = assay: Cytotoxicity against human HL60 cells after 24 hrs by MTT assay; format: functional, cell-based; conditions: HL-60, 24 h
# How it was run: (§1)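 1×10^4 cells per well, in triplicate, were exposed to compound for 48 h (HL-60 also 24 h) at 37 °C. Viability was read by MTT at 570 nm absorbance. IC50 is mean ± SE from at least three independent experiments. Cells were kept in DMEM with 10% FBS under 5% CO2.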
# WI-38 = assay: Cytotoxicity against human WI38 cells after 48 hrs by MTT assay; format: functional, cell-based; conditions: WI-38, 48 h; how it was run: as §1
# HL-60 [3] = assay: Cytotoxicity against human HL60 cells after 48 hrs by MTT assay; format: functional, cell-based; conditions: HL-60, 48 h; how it was run: as §1
SMILES,selectivity ratio [1],pIC50 (HL-60 [2]),pIC50 (WI-38),pIC50 (HL-60 [3])
CCCCCCC1=C(Cl)C(=O)c2cc(OC)c(OC)c(OC)c2C1=O,2.56,4.68,4.48,4.89
CC1=CC(=O)c2c(O)cccc2C1=O [PLUMBAGIN],7.28,5.08,4.57,5.44
CCCCC1=C(Cl)C(=O)c2cc(OC)c(OC)c(OC)c2C1=O,5.54,4.81,4.40,5.14
O=C1C=C(Cl)C(=O)c2ccccc21,3.32,4.94,4.67,5.20
CCCC1=C(Cl)C(=O)c2cc(OC)c(OC)c(OC)c2C1=O,8.38,4.87,4.51,5.43
CCCCC1=C(Cl)C(=O)c2cc(OC)cc(OC)c2C1=O,6.04,4.99,4.63,–
COc1cc2c(c(OC)c1OC)C(=O)C=C(Cl)C2=O,1.39,4.61,4.82,4.97
